Assay results published in ChEMBL document CHEMBL4251703, “Linker Variation and Structure-Activity Relationship Analyses of Carboxylic Acid-based Small Molecule STAT3 Inhibitors” (ACS Med Chem Lett, 2018).
Converted amounts (≈) assume the structure as drawn. The source made the active and inactive calls. No cut-off for these calls is given here.

Assays:
[1] = biological target: Signal transducer and activator of transcription 3 (Homo sapiens) (UniProt P40763); test: Inhibition of STAT3 DNA binding activity in human MDA-MB-231 nuclear extract at 10 uM after 24 hrs by electrophoretic mobility shift assay
Sequence of Signal transducer and activator of transcription 3 (Homo sapiens) (P40763 whole entry): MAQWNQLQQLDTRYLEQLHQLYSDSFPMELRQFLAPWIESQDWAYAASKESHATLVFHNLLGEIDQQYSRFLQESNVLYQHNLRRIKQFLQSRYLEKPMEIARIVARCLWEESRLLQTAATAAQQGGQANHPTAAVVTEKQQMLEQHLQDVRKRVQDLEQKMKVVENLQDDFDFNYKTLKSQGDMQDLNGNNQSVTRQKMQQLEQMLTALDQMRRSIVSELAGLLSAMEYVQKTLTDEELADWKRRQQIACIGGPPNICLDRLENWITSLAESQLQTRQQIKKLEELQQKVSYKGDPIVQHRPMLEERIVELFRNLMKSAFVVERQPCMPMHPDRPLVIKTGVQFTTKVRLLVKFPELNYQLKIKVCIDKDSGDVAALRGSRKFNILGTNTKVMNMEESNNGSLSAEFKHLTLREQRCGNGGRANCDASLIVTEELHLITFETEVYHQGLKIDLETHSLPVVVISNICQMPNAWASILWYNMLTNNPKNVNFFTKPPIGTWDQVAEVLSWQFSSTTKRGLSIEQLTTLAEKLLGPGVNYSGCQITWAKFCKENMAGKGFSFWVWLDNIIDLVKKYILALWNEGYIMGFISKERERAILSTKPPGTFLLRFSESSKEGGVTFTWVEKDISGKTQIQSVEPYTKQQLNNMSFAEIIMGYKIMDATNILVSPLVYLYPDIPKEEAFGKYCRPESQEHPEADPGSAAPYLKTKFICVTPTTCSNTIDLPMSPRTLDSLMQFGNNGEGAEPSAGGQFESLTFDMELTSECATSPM
Summary of the method: (§1)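 MDA-MB-231 breast cancer cells were exposed to 10 μM compound for 1, 3 or 24 h. Nuclear extracts of equal total protein were then assayed for STAT3 DNA-binding by EMSA.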

[2] = biological target: Signal transducer and activator of transcription 3 (Homo sapiens) (UniProt P40763); test: Inhibition of STAT3 DNA binding activity in human MDA-MB-231 nuclear extract at 10 uM after 3 hrs by electrophoretic mobility shift assay; summary of the method: as §1
[3] = biological target: Signal transducer and activator of transcription 3 (Homo sapiens) (UniProt P40763); test: Inhibition of STAT3 DNA binding activity in human MDA-MB-231 nuclear extract at 10 uM after 1 hr by electrophoretic mobility shift assay; summary of the method: as §1
MDA-MB-468 = test: Cytotoxicity against human MDA-MB-468 cells harboring active STAT3 assessed as decrease in cell viability up to 10 uM after 72 hrs by CyQuant dye based assay; format: functional
Summary of the method: (§2)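 Cells were grown in 96-well format and treated once with 0–10 μM compound for 72 h. Viable cells were quantified by CyQuant proliferation assay and plotted as % viability against concentration. Data are mean ± SD of three independent determinations.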

MDA-MB-231 [4] = test: Cytotoxicity against human MDA-MB-231 cells harboring active STAT3 assessed as decrease in cell viability up to 5 uM after 72 hrs by trypan blue exclusion based phase-contrast microscopy; format: functional
[5] = biological target: Signal transducer and activator of transcription 3 (Homo sapiens) (UniProt P40763); test: Inhibition of STAT3 in human MDA-MB-468 cells assessed as reduction in p-STAT3(Y705) level at 5 uM after 1 to 24 hrs by immunoblot analysis; format: cell-based
MCF7 = test: Cytotoxicity against human MCF7 cells assessed as decrease in cell viability up to 10 uM after 72 hrs by CyQuant dye based assay; format: functional; summary of the method: as §2
[6] = biological target: Signal transducer and activator of transcription 3 (Homo sapiens) (UniProt P40763); test: Inhibition of STAT3 in human MDA-MB-231 cells assessed as reduction in p-STAT3(Y705) level at 5 uM after 1 to 24 hrs by immunoblot analysis; format: cell-based
MDA-MB-231 [7] = test: Cytotoxicity against human MDA-MB-231 cells harboring active STAT3 assessed as decrease in cell viability up to 10 uM after 72 hrs by CyQuant dye based assay; format: functional; summary of the method: as §2
[8] = Half life in mouse liver microsomes; format: ADME, microsome
[9] = Apparent permeability of the compound from apical to basolateral side in human Caco2 cells; format: ADME, cell-based; conditions: Caco-2
[10] = Half life in human liver microsomes; format: ADME, microsome
[11] = Cytotoxicity against human AR7119 cells assessed as decrease in cell viability up to 20 uM after 48 hrs by MTT assay; format: cell-based
[12] = Solubility of the compound in PBS at pH 7.4; format: physicochemical
Summary of the method: (§3)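 Aqueous solubility was determined in pH 7.4 PBS and in pH 6.8 buffered simulated intestinal fluid, reported in μg/mL.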

[13] = Solubility of the compound in simulated intestinal fluid at pH 6.8; format: physicochemical; summary of the method: as §3
MDA-MB-231 [14] = test: Anticlonogenic activity against human MDA-MB-231 cells up to 3 uM after 4 hrs by crystal violet staining based assay; format: functional, cell-based
Summary of the method: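 Single-cell cultures of MDA-MB-231 cells were treated once and cultured until large colonies were visible. Colonies were then stained with crystal violet, counted and plotted.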

[15] = biological target: Signal transducer and activator of transcription 3 (Homo sapiens) (UniProt P40763); test: Inhibition of STAT3 in human MDA-MB-231 cells assessed as reduction in p-STAT3(Y705) level at 10 uM after 1 hr by immunoblot analysis; format: cell-based
[16] = biological target: Signal transducer and activator of transcription 3 (Mus musculus) (UniProt P42227); test: (§4) Inhibition of STAT3 DNA binding activity in mouse NIH/3T3 nuclear extract preincubated for 30 mins followed by [32P]hSIE addition measured after 30 mins by electrophoretic mobility shift assay
Sequence of Signal transducer and activator of transcription 3 (Mus musculus) (P42227 whole entry): as the sequence (P40763 whole entry) above, with E760D counted along it
Summary of the method: (§5)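 STAT3 DNA-binding was measured by EMSA using nuclear extracts of equal total protein from v-Src-transformed fibroblasts containing activated STAT3. Extracts were preincubated for 30 min with 0–100 μM compound, then incubated with radiolabeled hSIE probe.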

MDA-MB-231 [17] = test: Antimigratory activity against human MDA-MB-231 cells at 8 uM after 22 to […] hrs by inverted fluorescence microscope; format: functional, cell-based
Summary of the method: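 Confluent MDA-MB-231 cultures were wounded and treated once with or without 8 μM compound. Migration into the denuded area was followed over 23 h and imaged. Controls received 0.05% DMSO.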

[18] = biological target: Signal transducer and activator of transcription 3 (Mus musculus, UniProt P42227); test: as §4; summary of the method: as §5
Sequence of Signal transducer and activator of transcription 3 (P42227 whole entry): as the sequence (P40763 whole entry) above, with E760D counted along it

[19] = biological target: Signal transducer and activator of transcription 3 (Homo sapiens) (UniProt P40763); test: Inhibition of STAT3 in human C8161 cells assessed as reduction in p-STAT3(Y705) level at 10 to 20 uM after 1 to 3 hrs by immunoblot analysis; format: cell-based
[20] = biological target: Signal transducer and activator of transcription 3 (Homo sapiens) (UniProt P40763); test: Inhibition of STAT3 DNA binding activity in human MDA-MB-468 nuclear extract at 5 uM after 3 to 24 hrs by electrophoretic mobility shift assay
Summary of the method: (§6)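 MDA-MB-468 cells received 5 μM compound for 3 or 24 h. STAT3 DNA-binding in nuclear extracts of equal total protein was then analysed by EMSA.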

[21] = biological target: Signal transducer and activator of transcription 3 (Homo sapiens) (UniProt P40763); test: Inhibition of STAT3 in human UACC-903 cells assessed as reduction in p-STAT3(Y705) level at 10 to 20 uM after 1 to 3 hrs by immunoblot analysis; format: cell-based
[22] = biological target: Signal transducer and activator of transcription 3 (Homo sapiens) (UniProt P40763); test: Inhibition of STAT3 in human 1205 Lu cells assessed as reduction in p-STAT3(Y705) level at 10 to 20 uM after 1 to 3 hrs by immunoblot analysis; format: cell-based
Homo sapiens [23] = species: Homo sapiens; test: Cytotoxicity against human C81-61 cells harboring active STAT3 assessed as decrease in cell viability up to 20 uM after 48 hrs by MTT assay; format: functional, cell-based
Homo sapiens [24] = species: Homo sapiens; test: Cytotoxicity against human 1205 Lu cells harboring active STAT3 assessed as decrease in cell viability up to 20 uM after 48 hrs by MTT assay; format: functional, cell-based
Homo sapiens [25] = species: Homo sapiens; test: Cytotoxicity against human C8161 cells harboring active STAT3 assessed as decrease in cell viability up to 20 uM after 48 hrs by MTT assay; format: functional, cell-based
[26] = biological target: Signal transducer and activator of transcription 3 (Homo sapiens) (UniProt P40763); test: Inhibition of STAT3 DNA binding activity in human MDA-MB-468 nuclear extract at 5 uM after 24 hrs by electrophoretic mobility shift assay; summary of the method: as §6
[27] = biological target: Mitogen-activated protein kinase; ERK1/ERK2 (Homo sapiens) (UniProt P27361+P28482); test: Inhibition of ERK1/2 phosphorylation in human MDA-MB-231 cells at 5 uM after 24 hrs by immunoblot analysis; format: cell-based
Sequence of Mitogen-activated protein kinase; ERK1/ERK2 (Homo sapiens) (P27361 whole entry, looked up): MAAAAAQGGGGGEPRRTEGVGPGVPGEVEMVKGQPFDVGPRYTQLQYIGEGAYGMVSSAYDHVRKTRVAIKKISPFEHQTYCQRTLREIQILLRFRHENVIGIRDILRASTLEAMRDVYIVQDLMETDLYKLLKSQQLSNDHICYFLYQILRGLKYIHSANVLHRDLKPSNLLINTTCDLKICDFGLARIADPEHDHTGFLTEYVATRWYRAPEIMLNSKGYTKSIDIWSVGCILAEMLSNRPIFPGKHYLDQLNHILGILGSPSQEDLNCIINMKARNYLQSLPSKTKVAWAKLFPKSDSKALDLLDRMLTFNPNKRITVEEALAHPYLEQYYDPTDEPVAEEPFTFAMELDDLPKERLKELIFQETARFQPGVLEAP
Sequence of Mitogen-activated protein kinase; ERK1/ERK2 (Homo sapiens) (P28482 whole entry, looked up): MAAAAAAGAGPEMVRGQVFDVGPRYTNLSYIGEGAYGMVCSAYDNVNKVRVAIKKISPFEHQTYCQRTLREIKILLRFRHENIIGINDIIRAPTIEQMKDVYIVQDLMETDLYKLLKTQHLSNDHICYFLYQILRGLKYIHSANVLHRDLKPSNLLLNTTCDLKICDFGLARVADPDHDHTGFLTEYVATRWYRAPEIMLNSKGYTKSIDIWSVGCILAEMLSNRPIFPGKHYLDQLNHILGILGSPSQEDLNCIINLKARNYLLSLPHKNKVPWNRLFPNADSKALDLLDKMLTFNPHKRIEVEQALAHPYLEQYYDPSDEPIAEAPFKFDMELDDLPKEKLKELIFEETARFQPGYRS

[28] = biological target: Tyrosine-protein kinase JAK2 (Homo sapiens) (UniProt O60674); test: Inhibition of JAK2 phosphorylation in human MDA-MB-231 cells at 5 uM after 24 hrs by immunoblot analysis; format: cell-based
Sequence of Tyrosine-protein kinase JAK2 (Homo sapiens) (O60674 whole entry): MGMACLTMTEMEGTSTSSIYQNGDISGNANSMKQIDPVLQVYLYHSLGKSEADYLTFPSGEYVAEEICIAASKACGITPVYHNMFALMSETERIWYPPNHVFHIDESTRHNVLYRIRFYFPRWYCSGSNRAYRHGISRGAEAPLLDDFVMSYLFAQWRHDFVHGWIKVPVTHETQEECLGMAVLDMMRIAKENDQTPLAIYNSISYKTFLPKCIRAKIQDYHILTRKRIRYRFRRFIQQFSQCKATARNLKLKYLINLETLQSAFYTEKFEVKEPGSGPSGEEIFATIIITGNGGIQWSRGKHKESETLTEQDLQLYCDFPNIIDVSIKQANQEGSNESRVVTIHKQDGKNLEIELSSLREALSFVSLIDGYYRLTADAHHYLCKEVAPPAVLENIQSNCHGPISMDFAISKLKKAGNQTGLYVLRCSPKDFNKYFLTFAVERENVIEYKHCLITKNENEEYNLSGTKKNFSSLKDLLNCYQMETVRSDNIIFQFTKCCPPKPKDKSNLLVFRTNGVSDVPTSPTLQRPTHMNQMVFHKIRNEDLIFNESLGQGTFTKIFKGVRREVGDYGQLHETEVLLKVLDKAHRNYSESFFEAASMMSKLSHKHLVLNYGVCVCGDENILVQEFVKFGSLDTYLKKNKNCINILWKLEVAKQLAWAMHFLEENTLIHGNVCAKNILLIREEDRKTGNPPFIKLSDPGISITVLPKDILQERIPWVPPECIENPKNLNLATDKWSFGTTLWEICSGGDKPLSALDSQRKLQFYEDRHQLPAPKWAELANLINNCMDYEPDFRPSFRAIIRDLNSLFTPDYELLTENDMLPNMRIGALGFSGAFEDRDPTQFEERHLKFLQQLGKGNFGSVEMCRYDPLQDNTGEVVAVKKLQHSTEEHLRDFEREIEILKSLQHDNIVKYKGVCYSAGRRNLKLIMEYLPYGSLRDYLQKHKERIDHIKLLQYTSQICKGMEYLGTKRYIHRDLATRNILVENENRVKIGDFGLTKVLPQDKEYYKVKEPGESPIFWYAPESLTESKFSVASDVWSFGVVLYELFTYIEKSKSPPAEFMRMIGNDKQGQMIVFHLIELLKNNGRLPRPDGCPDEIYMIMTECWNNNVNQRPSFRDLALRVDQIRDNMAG

[29] = biological target: Proto-oncogene tyrosine-protein kinase Src (Homo sapiens) (UniProt P12931); test: Inhibition of SRC phosphorylation in human MDA-MB-231 cells at 5 uM after 24 hrs by immunoblot analysis; format: cell-based
Sequence of Proto-oncogene tyrosine-protein kinase Src (Homo sapiens) (P12931 2-536 limits assumed): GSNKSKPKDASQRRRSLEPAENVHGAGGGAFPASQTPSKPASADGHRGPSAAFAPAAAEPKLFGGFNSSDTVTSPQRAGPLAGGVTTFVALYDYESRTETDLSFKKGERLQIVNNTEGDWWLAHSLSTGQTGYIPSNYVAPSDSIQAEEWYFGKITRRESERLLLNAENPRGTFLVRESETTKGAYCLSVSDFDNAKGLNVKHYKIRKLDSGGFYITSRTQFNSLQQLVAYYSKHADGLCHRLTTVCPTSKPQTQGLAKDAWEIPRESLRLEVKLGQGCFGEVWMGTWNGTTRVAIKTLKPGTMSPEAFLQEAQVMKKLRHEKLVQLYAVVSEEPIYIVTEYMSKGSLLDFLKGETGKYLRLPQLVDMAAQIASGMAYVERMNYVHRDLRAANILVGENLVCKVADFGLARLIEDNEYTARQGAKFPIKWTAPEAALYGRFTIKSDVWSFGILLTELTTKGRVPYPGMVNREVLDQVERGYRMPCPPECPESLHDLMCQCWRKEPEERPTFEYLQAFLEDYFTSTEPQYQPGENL

Compound: C[C@@H](C(=O)N(Cc1ccc(C2CCCCC2)cc1)c1ccc(C(=O)O)c(O)c1)N(C)S(=O)(=O)c1c(F)c(F)c(F)c(F)c1F
- inhibition [1]: Active
- inhibition [2]: Active
- inhibition [3]: inactive

Compound: C[C@H](C(=O)N(Cc1ccc(C2CCCCC2)cc1)c1ccc(C(=O)O)cc1F)N(C)S(=O)(=O)c1c(F)c(F)c(F)c(F)c1F
- Activity (MDA-MB-468): Active
- Activity (MDA-MB-231 [4]): Active
- inhibition [5]: Active
- Activity (MCF7): inactive
- p-STAT3(Y705) reduction (qualitative call) [6]: Active
- Activity (MDA-MB-231 [7]): Active

Compound: O=C(O)c1ccc(N(Cc2ccc(C3CCCCC3)cc2)C(=O)[C@@H]2CCCN2S(=O)(=O)c2c(F)c(F)c(F)c(F)c2F)c(F)c1
- half-life [8]: 26 min
- Papp A→B [9]: 0.1 ×10⁻⁶ cm/s
- half-life [10]: 54 min

Compound: C[C@H](C(=O)N(Cc1ccc(C2CCCCC2)cc1)c1ccc(C(=O)O)c(O)c1)N(C)S(=O)(=O)c1c(F)c(F)c(F)c(F)c1F [listing 1 of 2 here]
- Activity [11]: Non-Toxic

Compound: CN(CC(=O)N(Cc1ccc(C2CCCCC2)cc1)c1ccc(C(=O)NO)cc1)S(=O)(=O)c1c(F)c(F)c(F)c(F)c1F
- half-life [8]: ≥ 17 min
- solubility [12]: 0.3 µg/mL (≈ 0.48 µM)
- solubility [13]: 74 µg/mL (≈ 118 µM)
- half-life [10]: ≥ 17 min

Compound: Cc1cc(C(=O)O)ccc1N(Cc1ccc(C2CCCCC2)cc1)C(=O)CN(C)S(=O)(=O)c1c(F)c(F)c(F)c(F)c1F
- Activity (MDA-MB-231 [14]): Active
- Activity (MDA-MB-468): Active
- inhibition [15]: Active
- inhibition [16]: inactive
- Activity (MCF7): inactive
- Activity (MDA-MB-231 [7]): Active
- Activity (MDA-MB-231 [17]): Active

Compound: CN(CC(=O)N(Cc1ccc(C2CCCCC2)cc1)c1ccc(C(=O)O)cc1Cl)S(=O)(=O)c1c(F)c(F)c(F)c(F)c1F
- Activity (MDA-MB-231 [14]): Active
- Activity (MDA-MB-468): Active
- inhibition [15]: Active
- IC50 [18]: 8.6 to 14.4 µM
- Activity (MCF7): inactive
- Activity (MDA-MB-231 [7]): Active
- Activity (MDA-MB-231 [17]): Active

Compound: C[C@H](C(=O)N(Cc1ccc(C2CCCCC2)cc1)c1ccc(C(=O)O)c(O)c1)N(C)S(=O)(=O)c1c(F)c(F)c(F)c(F)c1F [listing 2 of 2 here]
- inhibition [1]: inactive
- inhibition [5]: Active
- inhibition [19]: Active
- inhibition [20]: Active
- inhibition [2]: Active
- inhibition [21]: Active
- inhibition [22]: Active
- inhibition [16]: Active
- p-STAT3(Y705) reduction (qualitative call) [6]: Active
- Activity (Homo sapiens [23]): Active
- Activity (Homo sapiens [24]): Active
- Activity (Homo sapiens [25]): Active
- inhibition [3]: inactive

Compound: C[C@H](C(=O)N(Cc1ccc(C2CCCCC2)cc1)c1ccc(C(=O)O)cc1Cl)N(C)S(=O)(=O)c1c(F)c(F)c(F)c(F)c1F
- Activity (MDA-MB-231 [14]): Active
- Activity (MDA-MB-468): Active
- inhibition [15]: Active
- inhibition [26]: Active
- inhibition [27]: inactive
- Activity (MCF7): inactive
- inhibition [28]: inactive
- Activity (MDA-MB-231 [7]): Active
- Activity (MDA-MB-231 [17]): Active
- inhibition [29]: inactive

Compound: O=C([O-])c1ccc(N(Cc2ccc(C3CCOCC3)cc2)C(=O)[C@H]2CCCN2S(=O)(=O)c2c(F)c(F)c(F)c(F)c2F)cc1O.[Na+]
- Papp A→B [9]: 0.2 ×10⁻⁶ cm/s
- solubility [12]: 123 µg/mL
- solubility [13]: 117 µg/mL

Compound: CN(CC(=O)N(Cc1ccc(C2CCCCC2)cc1)c1ccc(C(=O)O)cc1)S(=O)(=O)c1c(F)c(F)c(F)c(F)c1F
- half-life [8]: ≥ 17 min
- solubility [12]: 7.6 µg/mL (≈ 12.4 µM)
- solubility [13]: 14 µg/mL (≈ 22.9 µM)
- half-life [10]: ≥ 17 min
